This passage reports Activity and IC50 results from ChEMBL document CHEMBL5390262, “Further Studies on the Highly Active Des-C-Ring and Aromatic-D-Ring Analogues of 1α,25-Dihydroxyvitamin D3 (Calcitriol): Refinement of the Side Chain” (J Med Chem, 2023).

Data set [1] deals with MDA-MB-231. Put plainly: Antiproliferative activity against human MDA-MB-231 cells assessed as decrease in cell proliferation at 0.1 uM incubated for 48 hrs in presence of cisplatin by MTT assay. It counts as functional, cell-based. An outline of the steps:
(§1)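 MDA-MB-231 cells seeded at 2 x 10^5 cells/well in medium with charcoal-treated FCS, then treated 24 h later with compound at 10^-7 M (ethanol vehicle) for 48 h, alone or together with cisplatin 25 μM. Read by MTT, DMSO solubilization, absorbance at 570 nm. Expressed as percent inhibition of proliferation relative to ethanol control normalized to 100%.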
(In general: Tetrazolium assays rely on reduction of a dye to a coloured formazan, in cell work by metabolically active cells.)

Data set [2] can be described thus: Toxicity in Swiss CD-1 mouse assessed as body weight change at 0.3 microg/kg,ip using sesame oil as vehicle for 21 days on every other day. The settings on record: in vivo, 0.0003 mg/kg, 504 h, dose 0.3 µg/kg, time 21 day. An outline of the steps:
(§2)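 Groups of 5 male Swiss CD-1 mice given 0.3 μg/kg i.p. every other day for 21 days in sesame oil vehicle; sesame oil alone as control. Body weight recorded at day 21. Serum calcium measured at end of test by colorimetric calcium assay kit. Mean ± SD, n=5.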

A further data set deals with MCF7. Put plainly: Upregulation of Cadherin-1 protein expression in human MCF7 cells at 0.1 uM incubated for 48 hrs by Western blot analysis. It counts as functional, cell-based. The method in brief:
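MCF-7 cells in charcoal-stripped FCS medium treated with compound at 10^-7 M (ethanol vehicle) for 48 h. E-cadherin protein detected by Western blot with GAPDH as loading control; bands quantified by densitometry.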
(In general: In western blotting, separated proteins are transferred to a membrane and probed.)

The target in another data set is T1, Vitamin D3 receptor (Homo sapiens, UniProt P11473).
T1 sequence (P11473 whole entry): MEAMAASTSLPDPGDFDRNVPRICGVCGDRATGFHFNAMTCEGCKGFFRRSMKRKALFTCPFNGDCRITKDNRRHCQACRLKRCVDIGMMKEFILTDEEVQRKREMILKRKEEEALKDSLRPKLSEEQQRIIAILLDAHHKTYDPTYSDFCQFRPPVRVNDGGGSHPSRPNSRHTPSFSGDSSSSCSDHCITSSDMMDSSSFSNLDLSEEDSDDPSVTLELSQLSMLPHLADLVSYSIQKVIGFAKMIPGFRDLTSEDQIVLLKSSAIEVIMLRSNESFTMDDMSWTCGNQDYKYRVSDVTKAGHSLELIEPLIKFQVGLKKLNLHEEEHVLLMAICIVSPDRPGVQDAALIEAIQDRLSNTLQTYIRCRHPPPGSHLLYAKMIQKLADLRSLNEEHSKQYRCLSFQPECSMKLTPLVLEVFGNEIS
Put plainly: Binding affinity to full length human VDR by Competitive binding assay.

The next data set deals with HaCaT. The data set can be described thus: Induction of human HaCaT cells differentiation assessed as increase in formation of compact epithelioid islands at 0.1 microM incubated for 48 hrs by phase-contrast microscopy. In kind it is functional, cell-based. An outline of the steps:
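HaCaT keratinocytes in charcoal-treated FCS medium treated 24 h after plating with compound at 10^-7 M in ethanol for 48 h. Ethanol-treated controls. Differentiation judged by phase-contrast microscopy, e.g. compact epithelioid island formation.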

Data set [3] relates to MDA-MB-231. The data set can be described thus: Antiproliferative activity against human MDA-MB-231 cells cultured as 3D spheroids assessed as decrease in cell growth by measuring the sphere diameter at 0.1 uM incubated for 6 days by Phase-contrast microscopy. It counts as functional, cell-based. The settings on record: time 6.0 day. An outline of the steps: (§3)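 3D culture: single-cell suspension of MDA-MB-231 (5x10^3 cells/100 μL) grown 4 days on a cell-repellent surface. Then treated 6 days with compound at 10^-7 M, given every other day, with or without cisplatin 25 μM. Ethanol control. Sphere growth quantified as relative units; mean ± SD.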

Another data set deals with Mus musculus. The data set can be described thus: Effect on hypercalcemic activity in Swiss CD-1 mouse assessed as increase in serum calcium level at 0.3 microg/kg,ip using sesame oil as vehicle for 21 days on every other day by QuantiChom calcium assay. It counts as functional. The settings on record: dose 0.3 µg/kg, time 21.0 day. An outline of the steps:
as §2

Data set [4] concerns MDA-MB-231. Put plainly: Antiproliferative activity against human MDA-MB-231 cells assessed as decrease in cell proliferation at 0.1 uM incubated for 48 hrs by MTT assay. In kind it is functional, cell-based. The method in brief: as §1
Data set [5] has as its system MDA-MB-231. The data set can be described thus: Antiproliferative activity against human MDA-MB-231 cells cultured as 3D spheroids assessed as decrease in cell growth by measuring the sphere diameter at 0.1 uM incubated for 6 days in presence of cisplatin by Phase-contrast microscopy. The settings on record: time 6.0 day. It counts as functional, cell-based. An outline of the steps:
as §3

pIC50: −log10 of the molar value. Active and inactive are the calls of the source. The rule behind the calls is not given here.

Consider `C=C1/C(=C\C=C(/CC)c2cccc(CCC#CCC(C)(C)O)c2)C[C@@H](O)C[C@@H]1O`, for which the result in the data set with MDA-MB-231 [1], in the data set on MCF7, in the data set on HaCaT, with MDA-MB-231 [4] and with MDA-MB-231 [5] was Active. In addition, in data set [2], the Activity result is “Non-Toxic”. For the same compound, at Vitamin D3 receptor, the pIC50 (commonly the negative decadic logarithm of the IC50, by convention in mol/L) is 8.13. In addition, the result with MDA-MB-231 [3] and in the data set on Mus musculus was inactive.

On to `C=C1/C(=C\C=C(/CC)c2cccc(CCC#CCC(O)(C(F)(F)F)C(F)(F)F)c2)C[C@@H](O)C[C@@H]1O`, for which the outcome in the data set on MDA-MB-231 [1], in the data set on MCF7, in the data set on HaCaT, in the data set with MDA-MB-231 [4] and in the data set with MDA-MB-231 [5] was Active. The Activity entry in [2] was “Non-Toxic”. On Vitamin D3 receptor, this compound had a pIC50 of 8.33. For the same compound, the result with MDA-MB-231 [3] and in the data set on Mus musculus was inactive.

Turning to `C=C1/C(=C\C=C2/CCC[C@]3(C)[C@@H]([C@H](C)CCCC(C)(C)O)CC[C@@H]23)C[C@@H](O)C[C@@H]1O` [CALCITRIOL], the outcome with MDA-MB-231 [1], in the data set with MCF7, in the data set with HaCaT, in the data set on Mus musculus, in the data set with MDA-MB-231 [4] and with MDA-MB-231 [5] was Active. Moreover, the Activity result in data set [2] is “Toxic”. The result in the data set with MDA-MB-231 [3] was inactive.

With `C=C1/C(=C\C=C(/C)c2cccc(CCC#CCC(O)(C(F)(F)F)C(F)(F)F)c2)C[C@@H](O)C[C@@H]1O`, the result in the data set with MDA-MB-231 [1], with MCF7, with HaCaT, in the data set on MDA-MB-231 [4] and in the data set with MDA-MB-231 [5] was Active. Besides, the Activity result in [2] was “Non-Toxic”. The pIC50 at Vitamin D3 receptor was 7.34. In addition, the result in the data set on MDA-MB-231 [3] and in the data set with Mus musculus was inactive.

For `C=C1/C(=C\C=C(/CC)c2cccc(CCCCCC(O)(C(F)(F)F)C(F)(F)F)c2)C[C@@H](O)C[C@@H]1O`, the outcome with MDA-MB-231 [1], in the data set on MCF7, with HaCaT, in the data set on MDA-MB-231 [4] and in the data set on MDA-MB-231 [5] was Active. In addition, the Activity result in data set [2] is listed as “Non-Toxic”. Further, on Vitamin D3 receptor, the pIC50 was 8.54. Moreover, the outcome with MDA-MB-231 [3] and with Mus musculus was inactive.
